Consider one molecule from ChEMBL document CHEMBL5036319, “Discovery of Novel Benzothiazepinones as Irreversible Covalent Glycogen Synthase Kinase 3β Inhibitors for the Treatment of Acute Promyelocytic Leukemia” (J Med Chem, 2021).

Data set [1] is described as follows: Induction in caspase-mediated apoptosis in human NB4-DR1 cells assessed as late apoptotic cells at 100 uM incubated for 24 hrs by Annexin V-FITC/propidium iodide staining based flow cytometry analysis (reference value: 1.47%). Format: functional.
Data set [2] in a line: Induction in caspase-mediated apoptosis in human NB-4 cells assessed as necrotic cells at 50 uM incubated for 24 hrs in presence of Z-VAD-FMK by Annexin V-FITC/propidium iodide staining based flow cytometry analysis (reference value: 0.167%). Format: functional.
Data set [3] can be described thus: Induction in caspase-mediated apoptosis in human NB4-DR1 cells assessed as early apoptotic cells at 50 uM incubated for 24 hrs by Annexin V-FITC/propidium iodide staining based flow cytometry analysis (reference value: 1.43%). The data set is classed as functional.
The nature of data set [4]: Induction in caspase-mediated apoptosis in human NB-4 cells assessed as late apoptotic cells at 50 uM incubated for 24 hrs by Annexin V-FITC/propidium iodide staining based flow cytometry analysis (reference value: 1.06%). Format: functional.
The nature of data set [5]: AUCinfinity in ICR mouse at 15 mg/kg, ip administered as single dose measured upto 8 hrs by LC-MS/MS analysis. The arrangement: route intraperitoneal, dose 15 mg/kg, time <=8. To be noted: in vivo. Format: ADME, organism-based. The method in brief: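 Male ICR mice (30 g) given a single i.p. bolus of 15 mg/kg in corn oil. Blood taken by orbital collection into K3EDTA tubes at 0.08, 0.17, 0.5, 1, 2, 4 and 8 h, three animals per time point, giving a composite profile. Plasma proteins were precipitated with acetonitrile and analysed by LC-MS/MS. Parameters were derived by non-compartmental analysis.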

Data set [6] in a line: Cytotoxicity against human L02 assessed as cell viability at 100 uM incubated for 24 hrs by CCK-8 assay relative to control. The data set is classed as cell-based. Conditions: L02 cells, read-out: Activity. The method in brief:
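HUVEC and LO2 normal cells were cultured in RPMI-1640 or DMEM with 10% FBS at 37 °C, 5% CO2, and seeded at 3 × 10^4 cells/well. They were exposed for 24 h to graded concentrations. CCK-8 incubation was 3 h at 37 °C, with A450 read and viability expressed versus untreated control. Three independent experiments, mean ± SEM.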

The nature of data set [7]: Induction in caspase-mediated apoptosis in human NB-4 cells assessed as early apoptotic cells at 12.5 uM incubated for 24 hrs in presence of Z-VAD-FMK by Annexin V-FITC/propidium iodide staining based flow cytometry analysis (reference value: 1.84%). The data set is classed as functional.
Data set [8] in a line: Induction in caspase-mediated apoptosis in human NB-4 cells assessed as late apoptotic cells at 25 uM incubated for 24 hrs in presence of Z-VAD-FMK by Annexin V-FITC/propidium iodide staining based flow cytometry analysis (reference value: 1.15%). Format: functional.
Data set [9] is described as follows: Induction in caspase-mediated apoptosis in human NB4-DR1 cells assessed as necrotic cells at 12.5 uM incubated for 24 hrs in presence of Z-VAD-FMK by Annexin V-FITC/propidium iodide staining based flow cytometry analysis (reference value: 0.223%). The data set is classed as functional.

Molecules are shown by their SMILES.

In the case of `C=CC(=O)N1C(=O)CC(c2ccc(F)cc2)Sc2ccccc21` (centres undefined), the Activity turned out to be 46.8% in data set [1]; 1.52% in data set [2]; 1.92% in data set [3]; 74% in [4]; 4.58% in data set [7]; 11.2% in data set [8]. Moreover, the Activity in data set [9] came out at 0.332%. In addition, the AUC in [5] worked out at 10838.33 ng·h/mL. Moreover, the viability at 24 h, 100 µM in data set [6] was > 70%.
